ChEMBL document CHEMBL1124709, “Synthesis and antiviral activity of 3'-heterocyclic substituted 3'-deoxythymidines” (1990)
pEC50: −log10 of the molar value.

Assays:
Type in all cases: functional
C3H/3T3 [1] = assay: Inhibitory effect on MSV-induced transformation of C3H/3T3 cells; conditions: Mus musculus, read-out: ED50 (the source's name)
In short: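 Murine embryo fibroblast C3H/3T3 cells infected with Moloney murine sarcoma virus; the read-out is inhibition of virus-induced cell transformation.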

MT4 [2] = assay: Effective dose of compound required to achieve 50% protection of MT-4 cells against the cytopathic effect of HIV; conditions: Homo sapiens, read-out: ED50 (the source's name)
In short: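 HIV-1 strain HTLV-III_B in human MT-4 cells; the read-out is inhibition of virus-induced cytopathic effect. ED50 is the dose giving 50% protection of the cells.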

MT4 [3] = assay: Cytotoxic dose required to reduce the viability of normal uninfected MT-4 cells by 50%; conditions: Homo sapiens, read-out: CD50 (the source's name)
C3H/3T3 [4] = assay: Minimum cytotoxic concentration required to inhibit MSV-induced transformation of C3H/3T3 cells; conditions: Mus musculus
In short: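 Murine embryo fibroblast C3H/3T3 cells examined under the microscope. The value is the minimum concentration at which an alteration of normal cell morphology was seen.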

Compound | pEC50 (C3H/3T3 [1]) | pEC50 (MT4 [2]) | CC50 (MT4 [3]) | MCC (C3H/3T3 [4])
Cc1cn([C@@H]2O[C@H](CO)[C@H](n3cncn3)C2O)c(=O)[nH]c1=O (stereo partly drawn) | < 4.00 | < 3.30 | > 500 µM | > 100 µM
Cc1cn([C@@H]2O[C@H](CO)[C@H](n3cccn3)C2O)c(=O)[nH]c1=O (stereo partly drawn) | < 4.00 | < 4.00 | > 100 µM | > 100 µM
Cc1cn([C@H]2C[C@@H](NC=O)[C@@H](CO)O2)c(=O)[nH]c1=O | < 4.00 | < 4.00 | 66 µM | > 100 µM
Cc1cn([C@@H]2O[C@H](CO)[C@H](n3ccnc3)C2O)c(=O)[nH]c1=O (stereo partly drawn) | < 4.00 | < 3.30 | > 500 µM | > 100 µM
Cc1cn([C@H]2C[C@@H](n3cncn3)[C@@H](CO)O2)c(=O)[nH]c1=O | < 4.00 | < 3.30 | > 500 µM | > 100 µM
Cc1cn([C@H]2C[C@@H](n3cccc3)[C@@H](CO)O2)c(=O)[nH]c1=O | 4.04 | 3.70 | > 500 µM | > 100 µM
Cc1cn([C@H]2C[C@@H](n3ccnn3)[C@@H](CO)O2)c(=O)[nH]c1=O | < 4.00 | < 3.30 | > 500 µM | > 100 µM
Cc1cn([C@@H]2O[C@H](CO)C[C@H]2n2cncn2)c(=O)[nH]c1=O | < 4.00 | < 3.30 | > 500 µM | > 100 µM
Cc1cn([C@H]2C[C@@H](n3cnnc3)[C@@H](CO)O2)c(=O)[nH]c1=O | < 4.00 | < 5.30 | 4.8 µM | > 100 µM
Cc1cn([C@H]2C[C@@H](n3ccnc3)[C@@H](CO)O2)c(=O)[nH]c1=O | < 4.00 | < 3.30 | > 500 µM | > 100 µM
Cc1cn([C@H]2C[C@@H](n3cccn3)[C@@H](CO)O2)c(=O)[nH]c1=O | < 4.00 | < 3.30 | > 500 µM | > 100 µM
Cc1cn([C@@H]2O[C@H](CO)[C@@H](O)C2n2cncn2)c(=O)[nH]c1=O (stereo partly drawn) | < 4.00 | < 3.30 | > 500 µM | > 100 µM
